In brackets after ≈: the same amount, converted by molar mass.
What follows are compounds tested on Mycobacterium tuberculosis (assay: Antituberculosis activity against multidrug-resistant Mycobacterium tuberculosis isolate Spec. 192 by twofold serial dilution method).
Type: functional
Summary of the method: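 Classical two-fold test-tube serial dilution in Youmans' modified Proskauer–Beck liquid medium with 10% bovine serum. Inocula from 14-day cultures. Compounds in ethylene glycol, 10 mg/mL stock, geometric dilutions in medium; 3.1, 6.2, 12.5, 25, 50 and 100 µg/mL evaluated. Incubation at 37 °C. MIC = lowest concentration inhibiting growth relative to a compound-free tube. INH, PZA and RMP served as reference drugs.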
With `S=c1[nH]nc(CCC2CCCCC2)n1-c1ccc(Cl)cc1` the MIC was 100 µg/mL (≈ 311 µM). Compound `S=c1[nH]nc(CCC2CCCCC2)o1` has an MIC of 25 µg/mL (≈ 118 µM). `CNC(=S)NNC(=O)CCC1CCCCC1` was tested, and the MIC was 100 µg/mL (≈ 411 µM). `O=C(CCC1CCCCC1)NN=C1SCCS1` gave an MIC of 100 µg/mL (≈ 367 µM). For `c1ccc2nc3cc4[nH]c(CCC5CCCCC5)nc4cc3nc2c1`, the MIC was 1.5 µg/mL (≈ 4.54 µM). For `Brc1cnc2[nH]c(CCC3CCCCC3)nc2c1`, the MIC was 6.2 µg/mL (≈ 20.1 µM). `S=c1[nH]nc(CCC2CCCCC2)[nH]1` showed an MIC of 50 µg/mL (≈ 237 µM). With `Cn1c(CCC2CCCCC2)n[nH]c1=S` the MIC was 100 µg/mL (≈ 444 µM). `CO[C@H]1/C=C/O[C@@]2(C)Oc3c(C)c(O)c4c(O)c(c(/C=N/N5CCN(C)CC5)c(O)c4c3C2=O)NC(=O)/C(C)=C\C=C\[C@H](C)[C@H](O)[C@@H](C)[C@@H](O)[C@@H](C)[C@H](OC(C)=O)[C@@H]1C` [RIFAMPIN] gave an MIC of 1.2 µg/mL (≈ 1.46 µM). In the case of `O=[N+]([O-])c1cc(Cl)cc2[nH]c(CCC3CCCCC3)nc12`, the MIC is reported as 12.5 µg/mL (≈ 40.6 µM). Compound `C=CCn1c(CCC2CCCCC2)n[nH]c1=S` has an MIC of 50 µg/mL (≈ 199 µM). With `CSC(=S)NNC(=O)CCC1CCCCC1` the MIC was 50 µg/mL (≈ 192 µM). `CC1(C)CNc2nnc(CCC3CCCCC3)n2C1` showed an MIC of 100 µg/mL (≈ 381 µM). Compound `O=C(CCC1CCCCC1)NNC(=S)Nc1ccc(Cl)cc1` has an MIC of 50 µg/mL (≈ 147 µM). In the case of `c1cnc2[nH]c(CCC3CCCCC3)nc2c1`, the MIC is reported as 50 µg/mL (≈ 218 µM). `NNC(=O)c1ccncc1` [ISONIAZID] was tested, and the MIC was 0.5 µg/mL (≈ 3.65 µM). `O=C(CCC1CCCCC1)NNC(=S)NC1CCCCC1` was tested, and the MIC was 100 µg/mL (≈ 321 µM). Work on `Cl.Cl.c1cc2nc(CCC3CCCCC3)[nH]c2cn1` yielded an MIC of 25 µg/mL. With `C=CCNC(=S)NNC(=O)CCC1CCCCC1` the MIC was 100 µg/mL (≈ 371 µM). For `c1ccc2c(c1)ccc1nc(CCC3CCCCC3)[nH]c12`, the MIC was 1.5 µg/mL (≈ 5.39 µM). `S=c1[nH]nc(CCC2CCCCC2)n1C1CCCCC1` gave an MIC of 100 µg/mL (≈ 341 µM). In the case of `CSC(=NNC(=O)CCC1CCCCC1)SC`, the MIC is reported as 50 µg/mL (≈ 182 µM). For `NC(=O)c1cnccn1` [PYRAZINAMIDE], the MIC was 25 µg/mL (≈ 203 µM).
